{
  "source": "ChEMBL document CHEMBL2157987",
  "about": "“Benzimidazole bearing oxadiazole and triazolo-thiadiazoles nucleus: design and synthesis as anticancer agents” (2012)",
  "key": {"[1]": {"system": "UO-31", "experiment": "Cytotoxicity against human UO31 cells assessed as cell growth at 10 uM after 48 hrs by SRB assay", "assay_type": "functional", "conditions": "UO-31, 48 h, read-out: Activity", "outline": "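This was a single-concentration screen on UO-31 in RPMI 1640 with 5% FBS. Compound went on 24 h after plating, with 48 h exposure at 37 °C. End point was sulforhodamine B protein staining read at 515 nm. Results are percent growth of treated cells relative to untreated controls and time-zero plates.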"}, "[2]": {"system": "K562", "experiment": "Cytotoxicity against human K562 cells assessed as cell growth at 10 uM after 48 hrs by SRB assay", "assay_type": "functional", "conditions": "K562, 48 h, read-out: Activity", "outline": "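NCI single-dose screen at 10 µM. Cells were incubated 48 h and the end point was read by sulforhodamine B protein staining. Results are given as percent growth of treated cells relative to untreated controls. Growth of 32% or less was counted as active.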"}},
  "data": [
    {"smiles": "O=C(CCc1nnc(-c2cc(O)c(O)c(O)c2)o1)c1nc2ccccc2[nH]1", "values": [
      {"measurement": "growth at 10 µM", "setting": "[1]", "result": 62.2, "unit": "%"}
    ]},
    {"smiles": "O=C(CCc1nnc(/C=C/c2ccccc2)o1)c1nc2ccccc2[nH]1", "values": [
      {"measurement": "growth at 10 µM", "setting": "[2]", "result": 24.6, "unit": "%"}
    ]},
    {"smiles": "O=C(CCc1nnc2sc(-c3cc(O)c(O)c(O)c3)nn12)c1nc2ccccc2[nH]1", "values": [
      {"measurement": "growth at 10 µM", "setting": "[2]", "result": 8.3, "unit": "%"}
    ]},
    {"smiles": "Nc1cc(Br)c(-c2nn3c(CCC(=O)c4nc5ccccc5[nH]4)nnc3s2)c(Br)c1", "values": [
      {"measurement": "growth at 10 µM", "setting": "[2]", "result": 7.05, "unit": "%"}
    ]},
    {"smiles": "O=C(CCc1nnc2sc(/C=C/c3ccccc3)nn12)c1nc2ccccc2[nH]1", "values": [
      {"measurement": "growth at 10 µM", "setting": "[2]", "result": 2.17, "unit": "%"}
    ]}
  ]
}
